Screening results as filed in PubChem.
A selection: hits, their analogues and other compounds. The true share with any hit is near 1.7%.
NTR1 ag: NTR1 (human) agonism; P30989; NTR1-U2OS beta-arrestin-GFP spot imaging, agonist mode; activation, % at 20 µM; 330,000 tested, 0.17% active;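 active means activation at or above 40% of the spot to cytoplasm intensity ratio, with at least 20 cells analyzed; inconclusive means wells under 20 cells, flagged as cytotoxic or low count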;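 further: 0% = DMSO without peptide and 100% = 100 nM NTR1 peptide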
Target sequence (P30989 whole entry, looked up): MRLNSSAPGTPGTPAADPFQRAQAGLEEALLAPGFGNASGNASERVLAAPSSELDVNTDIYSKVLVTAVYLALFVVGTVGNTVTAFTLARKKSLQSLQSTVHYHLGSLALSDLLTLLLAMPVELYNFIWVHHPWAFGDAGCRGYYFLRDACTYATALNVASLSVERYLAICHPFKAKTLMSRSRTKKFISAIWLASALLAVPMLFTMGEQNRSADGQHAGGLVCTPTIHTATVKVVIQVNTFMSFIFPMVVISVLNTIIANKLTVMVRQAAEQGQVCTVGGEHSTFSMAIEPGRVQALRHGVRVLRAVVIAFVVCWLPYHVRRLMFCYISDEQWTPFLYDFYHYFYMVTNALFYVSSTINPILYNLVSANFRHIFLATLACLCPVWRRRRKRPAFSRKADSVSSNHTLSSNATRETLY
Vif imaging: inhibitors of HIV Vif; inhibition, % at 7.49 µM; HEK293T cells, Vif self-association by quenched fluorescence, imaging, 24 h; 340,000 tested, 0.35% active; in the data active means inhibition above about 50%, passing the limit was not always enough; inconclusive means no clear call, values can overlap the other calls; inactive means below about 31%
SR-BI DiI-HDL act: enhances SR-BI lipid uptake from DiI-HDL. 320,000 tested, 0.096% active. CHO ldlA[mSR-BI] cells, DiI-HDL uptake fluorescence, 3 h; 100 = double the neutral-control signal. AID 504775. activation, % at 12.5 µM;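 active means mean replicate activation of at least 60% and every replicate at or above 60%; inconclusive means mean or all-replicate condition met, but not both; inactive means mean below 60% and not all replicates reaching 60%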;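 further: 0% = median plate neutral-control signal and 100% = twice that signal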
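Assay system: LDL receptor-deficient CHO ldlA cells overexpressing murine SR-BI / Medium: BSA-supplemented, HEPES-buffered Ham's F12, pH 7.4 / Probe or stimulus: DiI-labelled HDL at 10 µg/mL final / Timing: compound with DiI-HDL co-incubation, 3 h at 37 °C / Technique: bottom-read cell fluorescence after medium removal, ex 550/em 595 nm / Measure: HDL uptake via cellular fluorescence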
SR-BI HDL uptake: inhibitors of mouse SR-BI mediated HDL lipid uptake; ldlA[mSR-BI] CHO cells, DiI-HDL uptake fluorescence, 3 h; 320,000 tested, 0.96% active; inhibition, % at 12.5 µM; Q61009; AID 488896;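 active means mean replicate inhibition of at least 70% and a set share of replicates each scoring 70 or more; inconclusive means meets just one of the two criteria; inactive means fails both criteria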;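 further: 0% = median of neutral control wells and 100% = median of positive control wells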
V-ATPase pHluor: yeast V-ATPase proton transport regulation by pHLuorin | AID 504577 | S. cerevisiae, pHLuorin cytosolic pH fluorescence | 350,000 tested, 0.37% active | response, % at 10 µM; in the data active means response mostly above about 7.3%, no sharp cut-off; inactive means mostly below about 5.4%; further: actives read high
CaV13 FRET inh: Primary screen for inhibitors of IQ motif and Ca2+-dependent inactivation inhibitor domain binding in CACNA1D, Förster resonance energy transfer in living cells, … | HEK cells, CFP/YFP FRET ICDI-IQ, plate reader, 10 min; percent FRET-ratio fall versus neutral wells | inhibition, % at 12.3 µM | 340,000 tested, 0.098% active | AID 743397;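 active means mean replicate inhibition of at least 30% and at least 1% of replicates passing that level; inconclusive means only one of the two criteria is met; inactive means neither criterion is met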;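 further: 0% = median of the neutral control wells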
DiI quencher: quenches DiI-HDL fluorescence, an SR-BI assay artifact; shares compounds with SR-BI HDL uptake; cell-free DiI-HDL fluorescence quenching, 30 min; AC50, µM (highest dose often 35 µM), inactives show at the highest dose activity change, negative = quenching; 470 tested, 20% active; AID 540326;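 active means quenching, a falling signal, with AC50 below a set limit tied to the top valid dose, actives reach about 32 µM in these data; inconclusive means no clear call, values can overlap the other calls; inactive means rising signal, and the rest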
* = called active by the depositor; ? = inconclusive; · = no result given.

SMILES | NTR1 ag | Vif imaging | SR-BI DiI-HDL act | SR-BI HDL uptake | V-ATPase pHluor | CaV13 FRET inh | DiI quencher
COc1ccc2nc(NC(=O)Nc3ccccc3)sc2c1 | 0 | -8 | -39 | 42 | 2 | -5 | ·
COc1cc(OC)c(NC(=O)c2c(-c3ccccc3)noc2C)cc1Cl | 4 | -9 | -67 | 67 | -8 | -8 | ·
COc1ccc(C(=O)Nc2nc(CC(=O)NCCc3cccc(OC)c3)cs2)cc1 | 1 | 2 | -73 | 73* | 2 | -6 | ·
COC(=O)c1cnc(SCC(=O)c2ccccc2)n1C | -1 | 0 | 39 | -39 | 0 | -5 | ·
Cc1ccc(CNC(=O)c2ccc(N3CCC4(CC3)CC(c3cccc(Br)c3)=NO4)c([N+](=O)[O-])c2)cc1 | 0 | · | -81 | 81* | -3 | -5 | -2%
O=C(Nc1ccc(-c2csc(Nc3ccccc3)n2)cc1)c1cccc(C(F)(F)F)c1 | 14 | 18 | -114 | 114* | 9 | -6 | 1.5µM*
CC(C)C(C(=O)NCc1ccccc1)N1CCN(CCN2CCOCC2)CC1 (stereo not given) | · | · | · | · | · | -7 | ·
CC(C)(C)OC(=O)C[C@@H]1C/C=C\C[C@@H](CC(=O)N[C@H](CO)Cc2ccccc2)C(=O)NC[C@H](c2ccccc2)OC1=O | 5 | 0 | 9 | -9 | 0 | -11 | ·
O=C(Nc1ccccn1)c1cccc(S(=O)(=O)N2CCCC2)c1 | 1 | -8 | 4 | -4 | 2 | -6 | ·
CC(=O)c1ccc(Nc2nc(C(N)C3CCCCC3)cs2)cc1 (stereo not given) | · | 7 | · | · | · | -6 | ·
O=C(CCCC(=O)N(CC(=O)NC1CCCC1)C1CCCC1)Nc1ccccn1 | -1 | 0 | -74 | ? | 8 | -6 | 1%
CC(C)C[C@H](NC(=O)c1nc[nH]c1C(=O)N[C@@H](CC(C)C)C(=O)OC(C)(C)C)C(=O)OC(C)(C)C | 27 | -4 | -15 | 15 | -7 | 21 | ·
C[C@H](CO)NC(=O)c1[nH]cnc1C(=O)Nc1cccc(Cl)c1 | · | 1 | · | · | -1 | -6 | ·
Cc1ccc(C(C(=O)NC(C)(C)C)N(Cc2cccs2)C(=O)c2ccc3c(c2)OCCO3)cc1 (stereo not given) | -1 | 10 | 12 | -12 | 2 | -2 | 3%
CC1(C(=O)NCCOc2ccccc2Cl)CC1(Cl)Cl (stereo not given) | -1 | 0 | -2 | 2 | 4 | -4 | ·
O=C1C2CCCN2C(=O)N1CCCN1CCN(c2ccc([N+](=O)[O-])cc2)CC1 (stereo not given) | 1 | -4 | -94 | 94* | 1 | -1 | -2%
Cc1cc(C)n(-c2nc(Nc3ccccc3)nc(-n3nc(C)cc3C)n2)n1 | 0 | 2 | · | · | -2 | -9 | ·
COc1ccc(Br)cc1S(=O)(=O)N1CCCc2ccccc21 | 4 | 0 | -22 | 22 | 1 | -4 | ·
COc1ccc(C)cc1N(CC(=O)NC1CCCC1)C(=O)Cn1nnc(-c2ccc(C)o2)n1 | -2 | -8 | -77 | 76* | 1 | -5 | -2%
O=C1[C@@H]2Cc3c([nH]c4ccccc34)C(c3cccc([N+](=O)[O-])c3)N2C(=O)CN1CCCO (stereo not given in full) | 0 | -8 | -82 | 82* | -4 | -3 | -16%
Cc1ccc(-c2csc(N3CCN(c4ccc5nc(-c6ccncc6)n(CCN6CCCCC6)c5c4)CC3)n2)cc1 | 2 | -2 | -70 | 70* | 2 | · | -19%
COc1ccc(C2/C=C\CN(S(=O)(=O)c3ccc4ccccc4c3)CC(=O)N2Cc2ccc(F)cc2)cc1 (stereo not given) | 2 | -8 | -48 | 48 | -3 | -6 | 4%
CCCCN(Cc1ccccc1)c1ncnc2nc[nH]c12 | 1 | 0 | -74 | 74* | 1 | · | 0%
O=C(c1cc(=O)[nH]c2ccccc12)N1CCN(c2ccccc2)CC1 | 0 | -3 | · | · | -4 | -12 | ·
O=C(NNC(=O)c1ccc[nH]1)Nc1cccc(C(F)(F)F)c1 | 0 | -3 | -8 | 8 | 0 | -3 | ·
SMILES | NTR1 ag | Vif imaging | SR-BI DiI-HDL act | SR-BI HDL uptake | V-ATPase pHluor | CaV13 FRET inh | DiI quencher
Cc1ccc(C2=NS(=O)(=O)N(C)C(C(=O)NC3CCCCC3)=C2)cc1 | -2 | · | -1 | 1 | -3 | 22 | ·
CN(C(=O)COn1nnc2ccc(S(=O)(=O)N3CCOCC3)cc21)c1ccccc1 | -1 | -9 | -8 | 8 | 3 | -6 | -3%
CC[C@@H](C)[C@H](NC(=O)Cc1c(C)c2cc3c(C)c(C)oc3c(C)c2oc1=O)C(=O)O | 0 | -10 | -95 | 95* | 1 | -3 | -3%
N#Cc1ccccc1S(=O)(=O)N1CCN(C(=O)C2CC(=O)N(c3ccc4c(c3)OCCO4)C2)CC1 (stereo not given) | 2 | 10 | 1 | -1 | 3 | -3 | -10%
COC(=O)c1c(C)[nH]c(C(=O)C(C)OC(=O)C2CC(=O)N(c3ccc(C)cc3)C2)c1C (stereo not given) | 2 | -2 | -77 | 77* | 4 | -2 | -2%
CNc1ccc(Br)cc(C(=O)/C=C/c2cccc(OC)c2OC)c1=O | 1 | 75* | -22 | 22 | -3 | -9 | ·
CC(C(=O)NCc1ccccc1)N(Cc1ccccc1Cl)C(=O)c1snc(C(N)=O)c1N (stereo not given) | 1 | -7 | -84 | 84* | 7 | -4 | 2%
Cc1ccc(OCC(=O)NNC(=O)C2CCN(c3ncnc4sc(C)c(C)c34)CC2)cc1 | 4 | -2 | -80 | 80* | 0 | -6 | 3%
N/C(=N\OC(=O)COc1ccc(Cl)cc1Cl)c1ccccn1 | 0 | -1 | 3 | -3 | 1 | -18 | ·
COc1ccc(-c2cc(C(F)(F)F)n3nc(C(=O)NCc4ccco4)cc3n2)cc1 | 1 | -1 | -60 | 60 | -3 | · | ·
COc1ccc(CN2CCN(C(=O)c3ccc(S(=O)(=O)NCc4ccco4)cc3)CC2)cc1F | 0 | -18 | -72 | ? | 1 | -5 | -2%
CCC1CCCCN1C(=O)CSc1nnc(-c2ccco2)o1 (stereo not given) | 3 | -7 | -76 | 76* | 2 | -4 | -6%
O=C(N/N=C/c1ccc([N+](=O)[O-])s1)c1ccccc1Br | 0 | 89* | -4 | 4 | 2 | -10 | ·
Cc1ccc(-n2c(SCC(=O)N/N=C/c3c(C)nn(-c4ccccc4)c3C)nc3ccccc3c2=O)cc1 | 6 | 0 | -49 | 49 | -1 | -2 | ·
